Source: PubChem
bCat KO growth – beta-catenin-lacking colon tumor cell growth suppression; actives 1.5% (n = 140,000); viability, % at 10 µM; HCT116 beta-catenin knockout viability, CellTiter-Glo, 60 h; active compounds read low; AID 818;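 active = viability at or under a set limit, the compound median less 4 SD, cut at about 6% in these data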;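 note: 0% = Hyamine 1622 control at 20 µM and 100% = untreated cell control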
Lung fibro prol – blocks proliferation of human lung fibroblasts; LL 47 human lung fibroblast viability, ATP luminescence; active compounds read low; viability, % at 10 µM; actives 1.1% (n = 85,000); AID 719;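 active = viability at or below 50% in the single dose screen; inactive = viability above 50%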;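 note: compound exposure lasted 72 h before the ATP readout; 100% = median luminescence of untreated cell-only wells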
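Signal: luminescent ATP detection, CellTiter-Glo; assay system: LL 47 human lung fibroblasts; input: 1,150 cells/well; incubation: overnight cell rest, 72 h compound treatment at 37 °C; measure: % viability versus median cells-only luminescence; medium: IMEM growth medium with 15% fetal bovine serum; dosing: compound addition at 0.1% DMSO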
PTEN del growth – growth suppressors of cells with PTEN tumor suppressor deletion | HCT116 PTEN-null viability, CellTiter-Glo, 60 h; active compounds read low | viability, % at 10 µM | actives 1.2% (n = 140,000);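 active = viability at or below a set limit, 4 SD under the median of all tested compounds, cut at about 3.7% in these data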;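 note: PTEN knockout HCT116 line with beta catenin targeted HCT116 as companion control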
HUVEC prolif 384 – inhibitors of human endothelial cell proliferation; HUVEC proliferation, CellTiter-Glo luminescence, 72 h; active compounds read low; viability, % at 10 µM (by protocol); actives 1.1% (n = 86,000); AID 648;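 active = viability at or below 30%; inactive = viability above 30%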;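 note: 100% = median luminescence of DMSO-only cell control wells on each plate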
H69AR growth 86K – growth inhibitors of human H69AR lung tumor cells; H69AR lung tumor viability, ATP luminescence, 72 h; active compounds read low; viability, % at 10 µM; actives 6% (n = 85,000);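 active = viability at or below 40%; inactive = viability above 40%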;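 note: multidrug resistant small cell line overexpressing MRP-1 efflux transporter; 100% = mean luminescence of untreated control wells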
The depositor's hits bear a star; x = no result given. This is one part of a sample in which hits are shown more often than they occur.

SMILES	bCat KO growth	Lung fibro prol	PTEN del growth	HUVEC prolif 384	H69AR growth 86K
O=C(/C=C/c1cccc2ccccc12)c1ccncc1	1.0*	x	0.9*	x	x
Cc1occc1-c1nnc(SCC(=O)N2CCc3ccccc32)o1	81	97	90	91	1.3*
CCN(CC)c1ccc(NC(=O)CC2Oc3ccccc3NC2=O)c(C)c1 (centres undefined)	71	87	65	78	25*
COc1ccc(Cl)cc1Nc1nc(-c2sc(NC(=O)c3ccccc3)nc2C)cs1	1.2*	x	1.1*	x	x
CCCCCCCCCCn1c2c(c(=N)c3c1CCC3)CCC2	1.6*	8.6*	0.9*	4.3*	1.8*
O=C(CSc1nnnn1C1CCCCC1)NCc1ccccc1	91	101	88	100	92
COc1ccccc1C1CC(c2c(-c3ccccc3)c3cc(Cl)ccc3[nH]c2=O)=NN1S(C)(=O)=O (centres undefined)	2.0*	94	1.9*	26*	8.3*
CCN1CCc2c(sc(NC(=O)Nc3ccc(Cl)c(Cl)c3)c2C(N)=O)C1	14	x	3.8*	x	x
O=C(Nc1ccc2c(c1)CCC2)c1cnn2c1NC(c1ccco1)CC2C(F)(F)F (centres undefined)	75	37*	69	55	30*
OC(CNCc1ccco1)Cn1c2ccc(Br)cc2c2cc(Br)ccc21 (centres undefined)	2.1*	x	1.7*	x	x
Cc1ccc(-c2[nH]c3ccccc3c2SCCNC(=O)c2ccc(S(=O)(=O)N3CCOCC3)cc2)cc1	0.8*	x	0.8*	x	x
O=C(CNC(=O)c1ccccc1)N/N=C/c1ccc([N+](=O)[O-])o1	15	x	21	x	x
Cc1cccc2cc(CN(Cc3ccco3)C(c3nnnn3CCc3ccccc3)C(C)C)c(=O)[nH]c12 (centres undefined)	38	x	36	86	66
CCN(CC)c1ccc(/C=C2\CCC(/C=N/NC(=O)c3ccc(=O)n(C)c3)=C2N2CCOCC2)cc1	81	x	77	x	x
Cn1cc([N+](=O)[O-])c(C(=O)N/N=C/c2ccc([N+](=O)[O-])cc2)n1	89	x	93	x	x
Cc1ccc(NC(=O)c2c(C)nn(-c3ccccc3)c2Cl)cc1	98	x	97	x	x
O=C(Nc1ccc(Cl)cc1)c1cnc(-c2ccccc2)nc1-c1ccccc1	0.9*	x	2.7*	x	x
CCCCC(=O)Nc1cccc(NC(=O)c2ccccc2Br)c1	88	x	94	x	x
Cc1ccc(NC(=O)c2ccccc2NS(=O)(=O)c2ccc(F)cc2)cc1S(=O)(=O)N1CCCCC1	7	x	6	x	x
CC1=CC(=NOC(=O)c2cccc([N+](=O)[O-])c2)C=C(C)C1=O	9	91	27	96	74
CCOC(=O)c1c(C)oc2c1c(C(c1ccncc1)N1CCOCC1)c(O)c1ccccc12 (centres undefined)	9	53	17	60	0.9*
C=CCN1C=CC(=C/C=C(/C#N)C(=O)OCC)C=C1	102	96	103	97	86
CCOc1ccccc1NC(=O)c1cc(C(=O)c2cc(OC)ccc2O)coc1=N	72	x	84	x	x
O=c1c2ccccc2c(C=Nc2cccc(O)c2)c(O)n1-c1ccc2c(c1)OCO2	3.7*	x	9	x	x
O=C(CN1CCCN(S(=O)(=O)c2ccc(Br)cc2)CC1)Nc1ccc2c(c1)OCO2	75	93	74	89	12*
SMILES	bCat KO growth	Lung fibro prol	PTEN del growth	HUVEC prolif 384	H69AR growth 86K
COC(=O)c1ccc(NC(=O)CN2C(=O)CNC2=O)cc1	88	x	93	x	x
Cc1ccc2nc(SCc3nnc(-c4ccccc4Br)o3)[nH]c2c1	88	84	92	84	78
COCCOC(=O)C1=C(C)NC2=C(C(=O)CC(C)(C)C2)C1c1cc2c(cc1Br)OCO2 (centres undefined)	x	103	x	107	90
Cc1cccc(N=C2NN=C(c3c(C)[nH]c4ccccc34)CS2)c1	2.7*	x	4	x	x
CN(C)c1ccc(C(=O)c2ccc(N(C)C)c3ccccc23)cc1	15	44*	14	43	36*
c1cnc(SCCOc2ccc3c(c2)CCC3)nc1	92	95	92	89	94
O=C(CSc1ncnc2scc(-c3ccccc3)c12)N1CCN(Cc2ccc3c(c2)OCO3)CC1	83	x	80	x	x
COCCNC(=O)COC(=O)/C=C/c1c(C)nn(Cc2ccc(Cl)cc2Cl)c1Cl	82	96	79	87	85
